MDM2 E3 inh – MDM2-luciferase reporter signal enhancers, primary screen, MDM2 E3 ligase inhibitor project, cell-based, luminescence, 1536-well; cell-based MDM2 ubiquitination luciferase reporter, 2 h; 0 = plate control, 100 = twice control, blank-subtracted; hit rate 0.11% among 210,000; signal enhancement, % at 5 µM; E3 ubiquitin-protein ligase Mdm2 (Homo sapiens), Q00987; AID 1230, 2008;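 active = signal enhancement of 30% or more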;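 also: luminescence tracks abundance of the self-degrading MDM2-luciferase fusion protein; higher signal means inhibition of MDM2 E3 ligase activity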
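Buffer or medium: Cells held in DMEM | Assay system: Stable mammalian line carrying autodegrading MDM2–luciferase fusion reporter | Quantity: 2000 cells/well | Times: 4 h settle plus 2 h compound, 37 °C | Doses: One concentration, 5 µM, with 0.2% DMSO | Technique: Luminescence with SteadyLite reagent, 15 min at room temperature | Benchmarks: Plate controls and plate blanks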
STAT1 activator – STAT1 signaling activators, primary screen, cell-based, HTS, luciferase reporter | NIH 3T3 STAT1-luciferase reporter, IFN-gamma, luminescence; 100% = IFN-gamma alone, no compound | activation (% of control), % at 5.5 µM | hit rate 2.6% among 200,000;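 active = activation above the screen-wide mean activation plus 3 SD, cut at about 130% in these data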;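 also: raw ratio to IFN-gamma control signal so 100% means no change and 0% no light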
p97 inhibitor – inhibitors of human p97 ATPase, primary screen, biochemical; recombinant p97 ATPase, Kinase-Glo ATP luminescence, 3 h; inhibition, % at 8 µM; hit rate 0.42% among 220,000; Transitional endoplasmic reticulum ATPase (Homo sapiens), P55072; in the data active = inhibition above about 15%;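 also: 0% = DMSO vehicle and 100% = wells lacking enzyme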
Wee1 degr inh – Wee1 degradation inhibitors, primary screen, cell-based, HeLa, Wee1K328M-luciferase, luminescence; Wee1-like protein kinase (Homo sapiens), P30291; HeLa Luc-Wee1K328M stability; 100% = proteasome inhibitor MG132 effect; reporter increase, % at 5 µM; hit rate 1.2% among 220,000; AID 1321, 2008;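 active = activation above the mean of all tested compounds plus 3 SD, set per screening run, cut at about 8.8% in these data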;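 also: cells exposed to compound for 20 h before luminescence read; 0% = DMSO alone and 100% = MG132 at 30 µM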
Target sequence (P30291 whole entry K328M): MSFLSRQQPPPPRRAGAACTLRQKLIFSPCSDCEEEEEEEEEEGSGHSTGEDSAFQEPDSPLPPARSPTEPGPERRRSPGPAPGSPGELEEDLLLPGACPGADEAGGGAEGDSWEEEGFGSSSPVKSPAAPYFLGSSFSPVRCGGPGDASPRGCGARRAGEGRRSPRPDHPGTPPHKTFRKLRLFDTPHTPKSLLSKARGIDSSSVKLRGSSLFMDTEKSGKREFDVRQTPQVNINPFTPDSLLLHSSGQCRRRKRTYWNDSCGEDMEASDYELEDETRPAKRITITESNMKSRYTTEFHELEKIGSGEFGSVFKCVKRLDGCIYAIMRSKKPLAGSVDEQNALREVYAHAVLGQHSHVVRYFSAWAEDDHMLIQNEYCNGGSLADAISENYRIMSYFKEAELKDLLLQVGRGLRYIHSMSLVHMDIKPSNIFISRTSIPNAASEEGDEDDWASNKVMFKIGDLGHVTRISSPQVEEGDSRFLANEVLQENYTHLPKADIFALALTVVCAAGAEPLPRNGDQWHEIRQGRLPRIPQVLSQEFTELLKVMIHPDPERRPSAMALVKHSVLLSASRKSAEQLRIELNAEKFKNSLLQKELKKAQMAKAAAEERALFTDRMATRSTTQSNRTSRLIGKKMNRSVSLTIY
NF-kB expr up – activators of NF-kB expression in neurons, primary screen, cell-based, HTS; fold change at 12.5 µM; hit rate 1.6% among 190,000; human neuronal cells, NF-kB reporter expression; stronger effect = higher value; in the data active = fold change above about 3.3
APP 5'UTR act – activators of APP 5'UTR luciferase reporter, primary screen, SH-SY5Y cells; activation, % at 2 µM; hit rate 1% among 190,000; SH-SY5Y APP 5'UTR luciferase reporter, luminescence; zero percent = DMSO vehicle wells;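 active = activation above a set limit, based on mean plus 3 SD of controls, cut at about 140% in these data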
The depositor's hits bear a star; x = no result given. Sampled rows, rich in hits. Any-hit rate of the full collection: about 4.6%.

SMILES	MDM2 E3 inh	STAT1 activator	p97 inhibitor	Wee1 degr inh	NF-kB expr up	APP 5'UTR act
O=C(C1COc2ccccc2O1)N1CCCC1 (centres undefined)	-11.2	101.5	1.0	0.0	1.41	8.9
Cc1ccc(OCc2nnc(N)s2)cc1	-2.9	114.7	4.5	-3.5	1.68	46.2
COc1ccc(-c2cc(-c3cc(F)ccc3O)[nH]n2)cc1OC	-32.2	105.5	2.2	-0.6	2.94	136.2*
Cc1ccc(-c2cn(-c3ccccc3)c(SCC(=O)NC3CCS(=O)(=O)C3)n2)cc1C (centres undefined)	5.5	136.1*	-1.2	0.8	0.58	126.8
CC(=O)c1ccc(N=Nc2ccc(N(C)C)cc2)cc1	-70.1	118.7	0.6	5.1	3.85*	134.8
CN1C(=O)C(CC(=O)O)S/C1=N\N=C\c1ccc(O)cc1O (centres undefined)	1.0	x	1.9	-1.5	x	x
Cc1ccc(Nc2nnc(SCC3CCCCO3)s2)cc1 (centres undefined)	848.3*	120.5	-7.8	5.0	1.79	5.3
CCCSc1nsc(NC(=O)c2cccnc2OCC)n1	-10.8	111.3	-1.2	-3.0	1.43	-2.3
COc1ccc(NC(=O)CCC(=O)N(Cc2ccc(OC)c(OC)c2)c2nccs2)c(OC)c1	-10.0	90.0	-7.0	0.2	1.27	-1.7
CCCC(=O)Nc1ccc(NC(=S)NC(=O)c2cccs2)cc1	-7.0	107.0	1.5	-1.2	1.15	3.9
Cc1ccc(-c2cc(Cc3ccccc3)c(=O)[nH]n2)cc1	10.0	x	-1.8	-0.7	x	x
COc1ccc(Cc2nnc(NC(=O)CSc3ccc(Cl)cc3)s2)cc1OC	-17.0	104.6	-6.0	-2.2	1.17	13.3
Cc1cc2oc(=O)cc(CN3CCN(S(=O)(=O)c4cccs4)CC3)c2cc1C	8.2	103.1	7.8	-0.6	0.42	-16.1
N#CCCn1cc(C(=O)Nc2ccc([N+](=O)[O-])cc2)c(-c2cc3ccccc3o2)n1	-8.2	105.7	-1.1	-0.5	0.9	-22.3
Cc1cnc(NC(=O)CSc2nnc(-c3ccccc3)o2)s1	-13.1	128.7*	1.5	3.2	2.48	112.9
Cc1cccc(N2CN(Cc3ccco3)CNC2=S)c1	0.8	101.8	2.7	2.0	1.1	-5.3
COc1ccccc1NC(C#N)c1ccccc1OCc1ccccc1 (centres undefined)	0.0	99.5	4.3	10.8*	1.13	3.0
CN(C)C(=O)COC(=O)c1ccccc1Nc1ccc(SC(F)F)cc1	-5.1	130.7*	-0.7	-1.4	2.53	19.1
O=C(c1ccccc1Sc1ccccc1[N+](=O)[O-])N1CCCCC1	2.8	94.6	6.0	0.6	x	1.8
Cc1ccccc1Nc1nnc(SCC2CCCCO2)s1 (centres undefined)	-13.9	128.7*	-2.9	3.4	6.14*	145.8*
CCOC(=O)c1nn(-c2ccc3c(c2)OCCO3)cc1O	-7.6	96.2	0.7	8.7	1.14	157.8*
Cc1ccc(OCCn2cnc3ccccc3c2=O)c([N+](=O)[O-])c1	-9.9	136.4*	10.6	-3.5	1.86	104.9
CCOC(=O)CCc1c(C)c2ccc(OCC(=O)OC(C)C)cc2oc1=O	14.5	98.5	-3.1	6.2	0.92	3.7
CC(C)(C)NC(=O)CSc1nc(-c2ccc(F)cc2)cs1	-9.2	141.2*	-2.0	0.9	4.67*	76.8
COc1ccc(CCN2C(=O)CS/C2=N/NC(=O)c2ccccc2F)cc1OC	3.5	97.1	3.9	-0.2	1.29	-3.8
SMILES	MDM2 E3 inh	STAT1 activator	p97 inhibitor	Wee1 degr inh	NF-kB expr up	APP 5'UTR act
Nc1cc(-c2nc3ncccc3o2)ccc1Cl	-8.4	129.9*	3.2	0.3	2.49	82.8
COCC(C)NC(=O)CCc1nnc(C2(c3ccc(Cl)cc3)CCC2)o1 (centres undefined)	-5.2	125.3	0.7	8.9*	1.75	52.0
CC(C)(C)C(=O)Nc1cccc(OC(F)(F)C(F)Cl)c1 (centres undefined)	-8.0	102.4	0.4	1.0	1.06	8.9
CC(C)OP(=O)(c1ccc(N(C)C)cc1)C(O)c1cccnc1 (centres undefined)	-10.3	x	-7.1	-0.6	x	x
Cc1ccc(OCCOc2ccc(Br)cc2)c([N+](=O)[O-])n1	-19.8	134.6*	1.3	7.9	2.14	65.5
Cc1ccc(-n2c(SCC3CCCCO3)nnc2-c2ccco2)cc1 (centres undefined)	-4.3	98.2	-2.5	-0.1	0.9	-13.1
Cc1ccc(C)c2[nH]c(=O)c(CN(CCN3CCOCC3)Cc3nnnn3CC3CCCO3)cc12 (centres undefined)	-1.1	99.4	-5.5	-1.3	1.67	3.2
Cc1cccn2c(CNCCCn3ncc4ccccc43)c(C(=O)N3CCCCC3)nc12	2.1	90.7	2.9	10.4*	0.98	9.2
COc1ccc(/C(N)=N/OC(=O)CSc2ccccc2)cc1OC	-18.4	145.4*	0.3	2.7	2.76	42.2
COc1ccc(NC(=O)C2CC(=O)N/C(=N/N=C/c3ccco3)S2)cc1 (centres undefined)	-6.7	x	5.5	9.4*	x	x
O=C(/C=C/c1ccccc1Cl)NC(=S)Nc1ccccc1C(=O)NC1CCCCC1	0.6	117.9	2.0	-1.6	1.14	9.0
CN(C)C=NC(=O)c1cc(C(=O)c2ccccc2Cl)c[nH]1	-9.8	104.0	1.8	-1.2	1.11	6.4
COc1ccc(C(=O)NC2=Nc3ccccc3N=C(C)C2c2ccccc2)cc1 (centres undefined)	-0.7	x	-2.4	4.8	x	x
COc1ccc2nc(Nc3ccccc3OC)sc2c1	-25.9	107.8	-6.8	-0.8	7.9*	202.5*
COc1ccc(C)cc1NC(=O)C(OC(=O)CNC(=O)c1cc(C)cc(C)c1)c1ccccc1 (centres undefined)	67.2*	98.2	-4.2	1.7	1.19	18.2
COc1ccc(Cc2nnc(NC(=O)c3cccs3)s2)cc1OC	-10.5	106.7	10.7	-0.6	0.98	-3.7
COc1ccc(C(=O)OC(C)C(=O)Nc2cc(C(F)(F)F)ccc2Cl)c(OC)c1OC (centres undefined)	-15.4	97.3	-8.0	6.3	0.77	-5.0
O=C(N=Nc1c(O)[nH]c2ccc(F)cc12)C1COc2ccccc2O1 (centres undefined)	-16.4	x	1.2	0.3	x	x
COc1ccc(S(=O)(=O)N(C)C)cc1NS(=O)(=O)c1ccc(F)c(F)c1F	5.8	93.6	3.9	-1.4	1.09	-14.3
COc1ccc(-c2cn3nc4c(nc3n2)CCCC4)cc1	-11.6	124.3	2.8	7.5	2.93	58.5
c1ccc(Oc2ccc3ccccc3n2)cc1	-15.4	136.2*	3.0	-1.4	1.33	27.8

High-throughput results (PubChem)
